We go through 14 compounds from ChEMBL document CHEMBL1123896 (J Med Chem, 1987).

Series [1] is described as follows: Apparent lipophilicity (log kw) at pH 7.5. Format: physicochemical. Conditions: buffer. In a few lines: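 Measured at pH 7.5 by RP-HPLC. Capacity factors were extrapolated to 0% methanol, and the resulting log kw was taken as apparent lipophilicity. Values that could not be measured were estimated from derived fragmental values.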
The target of series [2] is D(2) dopamine receptor (Rattus norvegicus) (UniProt P61169). The experiment in a line: Eudisimic index was determined for the compound against Dopamine receptor D2. In a few lines:
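Eudismic index is the log of the eutomer/distomer affinity ratio, calculated as pIC50(eutomer) − pIC50(distomer) for each enantiomer pair. The pIC50 values come from displacement of specific [3H]spiperone binding at the dopamine D2 receptor.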

Series [3] has as its target Sigma non-opioid intracellular receptor 1 (Rattus norvegicus) (UniProt Q9R0C9). Nature of the series: Eudisimic index was determined for the compound against sigma receptor. A digest of the protocol: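 Eudismic index is the log of the eutomer/distomer affinity ratio, calculated as pIC50(eutomer) − pIC50(distomer) for each enantiomer pair, using σ-receptor binding pIC50 values.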

Series [4] is described as follows: Selectivity pIC50 (sigma)-pIC50(D2).
The target of the next series is D(2) dopamine receptor (Rattus norvegicus, UniProt P61169). Nature of the series: Binding affinity for dopamine receptor D2 was evaluated by the ability to displace [3H]spiperone.
In series [5] the target is Sigma non-opioid intracellular receptor 1 (Rattus norvegicus, UniProt Q9R0C9). The experiment in a line: Binding affinity against sigma receptor.
The target of series [6] is D(2) dopamine receptor (Rattus norvegicus) (UniProt P61169).
D(2) dopamine receptor (Rattus norvegicus), sequence (P61169 whole entry): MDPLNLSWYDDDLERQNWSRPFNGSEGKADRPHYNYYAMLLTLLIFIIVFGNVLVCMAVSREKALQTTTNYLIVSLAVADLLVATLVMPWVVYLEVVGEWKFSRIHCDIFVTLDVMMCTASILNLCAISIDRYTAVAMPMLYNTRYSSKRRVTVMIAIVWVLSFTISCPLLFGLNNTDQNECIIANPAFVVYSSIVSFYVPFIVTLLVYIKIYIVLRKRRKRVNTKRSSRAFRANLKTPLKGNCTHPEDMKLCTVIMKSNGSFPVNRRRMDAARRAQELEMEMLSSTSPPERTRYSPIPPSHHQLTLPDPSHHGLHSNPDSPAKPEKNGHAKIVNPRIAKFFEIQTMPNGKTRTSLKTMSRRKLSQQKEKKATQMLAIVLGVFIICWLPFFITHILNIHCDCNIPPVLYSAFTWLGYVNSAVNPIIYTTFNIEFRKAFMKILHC

Sigma non-opioid intracellular receptor 1 (Rattus norvegicus), sequence (Q9R0C9 whole entry): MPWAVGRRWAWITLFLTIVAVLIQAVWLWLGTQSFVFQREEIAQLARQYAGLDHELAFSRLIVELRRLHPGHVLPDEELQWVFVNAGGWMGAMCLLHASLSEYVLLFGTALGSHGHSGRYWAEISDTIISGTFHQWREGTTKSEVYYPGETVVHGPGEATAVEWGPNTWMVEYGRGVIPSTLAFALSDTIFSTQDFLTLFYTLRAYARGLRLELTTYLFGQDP
D(2) dopamine receptor, sequence (P61169 whole entry): as the sequence (P61169 whole entry) above
Sigma non-opioid intracellular receptor 1, sequence (Q9R0C9 whole entry): as the sequence (Q9R0C9 whole entry) above

Regarding `Oc1cccc([C@H]2CCCNC2)c1`, the Log kw in series [1] stood at 0.41. Besides, the EI is 0.6 in series [2] and 0.53 in series [3]. This compound also showed a Selectivity in series [4] of -1.02.
On to `CCCN1CCC[C@@H](c2cccc(O)c2)C1` [PRECLAMOL], for which, in series [1], the Log kw turned out to be 1.05.
For `CC(C)N1CCC[C@@H](c2cccc(O)c2)C1`, the Log kw in series [1] is listed as 0.84. In series [4], this compound came in with a Selectivity of 0.23.
Take `CN1CCC[C@@H](c2cccc(O)c2)C1`: the Log kw in series [1] came to 0.94. The 50% inhibitory concentration (IC50) is 1950 nM at D(2) dopamine receptor and 1910 nM in series [5]. In series [4], the Selectivity worked out at 0.01.
Consider `CN1CCC[C@H](c2cccc(O)c2)C1`, for which the Log kw in series [1] came to 0.96. Further, the EI turned out to be 0.32 in series [2] and 0.71 in series [3].
Consider `Oc1cccc([C@@H]2CCCNC2)c1`, for which, in series [1], the Log kw is 0.41. Further, in series [4], the Selectivity was -0.95.
For `CC(C)N1CCC[C@H](c2cccc(O)c2)C1`, the Log kw in series [1] is recorded as 0.84. For the same compound, the EI worked out at 1.53 in series [2] and 0.07 in series [6].
For the compound `CCCN1CCC[C@H](c2cccc(O)c2)C1`, in series [1], the Log kw turned out to be 1.05. The values for the EI in series [2] and in series [3] were 0.61 and 0.71, respectively.
For `CCCCN1CCC[C@@H](c2cccc(O)c2)C1`, the Log kw in series [1] is 1.41. The Selectivity in series [4] stood at 0.95.
In the same order, the values of `Oc1cccc([C@@H]2CCCN(CCc3ccccc3)C2)c1` are 2.27 and 0.44.
Consider `CCN1CCC[C@@H](c2cccc(O)c2)C1`, for which, in series [1], the Log kw was 0.84.
On to `Oc1cccc([C@H]2CCCN(CCc3ccccc3)C2)c1`, for which the Log kw in series [1] amounted to 2.27. Moreover, the EI in series [2] is 1.45; in series [3] it was 0.3.
`CCCCN1CCC[C@H](c2cccc(O)c2)C1`: the Log kw in series [1] was found to be 1.41. The EI came to 0.99 in series [2] and 0.54 in series [3].
As for `CCN1CCC[C@H](c2cccc(O)c2)C1`, the Log kw in series [1] turned out to be 0.84.

As a reminder, the IC50 is the concentration that inhibits the measured activity by half.
